In general, Ki refers to the dissociation constant of the complex between target and ligand, obtained from inhibition or displacement. The Kd is the constant that tells how readily two partners part at equilibrium. A high value points to weaker binding.

The values below come from ChEMBL document CHEMBL1146211, “Conformationally constrained analogues of diacylglycerol (DAG). 28. DAG-dioxolanones reveal a new additional interaction site in the C1b domain of PKC delta” (J Med Chem, 2007).

The structures appear in SMILES notation. Activity calls are given as the source filed them. The calls are words filed in the database; no cut-off is given here.

The target in assay [1] is Protein kinase C delta type (Mus musculus) (UniProt P28867). Kind of assay: Ratio of Ki for mouse PKCdelta C1b Q27E mutant to Ki for mouse wild type C1b domain of PKCdelta.
Protein kinase C delta type (Mus musculus), sequence (P28867 whole entry, looked up, the tested form may be a part): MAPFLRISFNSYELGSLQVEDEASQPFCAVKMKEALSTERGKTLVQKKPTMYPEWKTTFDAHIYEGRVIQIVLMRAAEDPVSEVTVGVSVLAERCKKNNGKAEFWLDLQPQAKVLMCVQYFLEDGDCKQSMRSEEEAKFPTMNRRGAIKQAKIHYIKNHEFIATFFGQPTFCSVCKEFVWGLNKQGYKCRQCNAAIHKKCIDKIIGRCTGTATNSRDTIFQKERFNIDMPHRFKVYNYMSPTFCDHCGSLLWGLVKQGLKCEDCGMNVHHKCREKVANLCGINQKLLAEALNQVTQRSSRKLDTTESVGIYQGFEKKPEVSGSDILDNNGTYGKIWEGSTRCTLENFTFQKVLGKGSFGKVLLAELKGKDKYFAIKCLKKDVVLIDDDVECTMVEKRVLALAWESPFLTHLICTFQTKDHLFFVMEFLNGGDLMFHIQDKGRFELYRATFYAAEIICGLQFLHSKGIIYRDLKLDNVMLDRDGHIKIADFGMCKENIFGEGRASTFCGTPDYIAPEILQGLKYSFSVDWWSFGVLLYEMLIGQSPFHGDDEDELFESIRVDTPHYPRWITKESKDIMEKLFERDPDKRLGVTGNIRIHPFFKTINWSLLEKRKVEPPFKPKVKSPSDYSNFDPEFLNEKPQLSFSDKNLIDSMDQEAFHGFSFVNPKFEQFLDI
Assay [2] concerns the target T1, Protein kinase C delta type (Mus musculus, UniProt P28867). Briefly: Displacement of [3H]PDBu from mouse wild type C1b domain of PKCdelta expressed in Escherichia coli. In a few lines:
(§1)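 Competitive displacement of [3H]PDBu from GST-tagged C1 domains of PKCδ (expressed in E. coli, IPTG-induced, spin-purified, stored in 30% glycerol at -70 °C). 18 °C for 10 min, PEG precipitation on ice, scintillation counting of pellet and supernatant. Ki from the lab's standard method. Three independent experiments.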
(Loss of bound radioactivity is the signal in a displacement assay; it reports binding, not function.)

Assay [3] concerns the target Protein kinase C delta type (Mus musculus, UniProt P28867, Q257E). Briefly: Displacement of [3H]PDBu from mouse PKCdelta C1b Q27E mutant expressed in Escherichia coli. In a few lines:
as §1

The target in assay [4] is Protein kinase C alpha type (Mus musculus, UniProt P20444). Kind of assay: Displacement of [3H]PDBu from mouse recombinant PKCalpha expressed in Escherichia coli. In a few lines:
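Recombinant full-length mouse PKCα, partially purified, is tested for competitive displacement of [3H]PDBu with phosphatidylserine (100 µg/mL), 4 mg/mL bovine IgG and 50 mM Tris-HCl pH 7.4. Incubation is 37 °C for 5 min, followed by polyethylene glycol precipitation on ice and scintillation counting of bound and free label. Ki is calculated by the lab's standard method, averaged over three independent experiments.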

The target of assay [5] is T1, Protein kinase C delta type. Briefly: Binding affinity to mouse PKC delta C1a Q27E mutant expressed in Escherichia coli. In a few lines:
as §1

The target is the same in assay [6]. Kind of assay: Binding affinity to mouse wild-type PKCdelta C1a expressed in Escherichia coli. In a few lines:
as §1

Assay [7] has as its target Protein kinase C delta type (Mus musculus) (UniProt P28867). Briefly: Effect on membrane translocation of PKCdelta-GFP Q257E mutant in CHOK1 cells at 20 uM after 1 hr. As to conditions: CHO-K1. The class given is functional, cell-based. The method in brief: (§2)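 CHO-K1 cells grown at 37 °C, 5% CO2 in F-12 with 10% FBS and penicillin/streptomycin, transfected with GFP-fused PKCδ (wild type or Q257E); imaged 24 h later. Live confocal time series (488 nm excitation, 522/32 emission) in a perfusion chamber at 37 °C after ligand addition (test compound 20 µM; PMA 1 µM). Plasma- and internal-membrane GFP redistribution assessed visually.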

For assay [8] the target is unchanged. Briefly: Effect on membrane translocation of wildype full length PKCdelta-GFP in CHOK1 cells at 20 uM within 5 mins. The class given is functional, cell-based. The note with it: CHO-K1. In a few lines:
as §2

T1 sequence (P28867 whole entry, the tested form may be a part): as the sequence (P28867 whole entry, looked up, the tested form may be a part) above
Protein kinase C delta type (Mus musculus, UniProt P28867, Q257E), sequence (P28867 whole entry Q257E): as the sequence (P28867 whole entry, looked up, the tested form may be a part) above, with Q257E counted along it

On to `CC(C)C/C=C1/OC(CO)(COC(=O)CC(CC(C)C)CC(C)C)OC1=O` (centres undefined), for which, in assay [1], the Ratio Ki came out at 1910. The figures for the inhibition constant Ki in assay [2] and in assay [3] were 0.9 nM and 1720 nM, respectively.

Turning to `CC(C)CC(CC=C1OC(CO)(COC(=O)C(C)(C)C)OC1=O)CC(C)C` (centres undefined), the inhibition constant (Ki) in assay [4] was determined as 6.41 nM.

As to `CC(C)CC(C/C=C1/CC(CO)(COC(=O)C(C)(C)C)OC1=O)CC(C)C` (centres undefined), the Ratio Ki in assay [1] came to 39. The Ki turned out to be 1.15 nM in assay [2]; 476 nM in assay [5]; 1.21 nM in assay [6]; 44.8 nM in assay [3]; 2.9 nM in assay [4].

`CC(C)CC(=O)OCC1(CO)C/C(=C/CC(CC(C)C)CC(C)C)C(=O)O1` (centres undefined): in assay [1], the Ratio Ki amounted to 55. For the same compound, the Ki in assay [2] turned out to be 0.96 nM; in assay [3], 53 nM; in assay [4], 3.49 nM.

As for `CC(C)CC(=O)OCC1(CO)OC(=O)/C(=C\CC(CC(C)C)CC(C)C)O1` (centres undefined), the Ratio Ki in assay [1] was found to be 1230. Besides, the Ki in assay [2] was 2.82 nM; in assay [3], 3460 nM; in assay [4] it was 19.8 nM.

`CC(C)CC=C1OC(CO)(COC(=O)CC(CC(C)C)CC(C)C)OC1=O` (centres undefined): the inhibitory constant (Ki) in assay [4] amounted to 5.78 nM.

In the case of `CC(C)CC(C/C=C1/OC(CO)(COC(=O)C(C)(C)C)OC1=O)CC(C)C` (centres undefined), the outcome in assay [7] was inactive. In assay [1], the Ratio Ki came to 3070. In addition, the Ki in assay [2] came out at 0.82 nM; in assay [5] it was 1570 nM; in assay [6] it was 4.31 nM; in assay [3] it was 2510 nM. Further, the result in assay [8] was Active.

Regarding `CCCC(=O)O[C@@H]1[C@@H](C)[C@@]2(O)[C@@H](C=C(CO)C[C@]3(O)C(=O)C(C)=C[C@@H]23)[C@@H]2C(C)(C)[C@]12OC(=O)CCC`, the inhibitory constant (Ki) came out at 0.33 nM in assay [2] and 6.2 nM in assay [3]. The dissociation constant Kd was found to be 383 nM in assay [5] and 2.04 nM in assay [6].

As for `CC(C)C/C=C1/CC(CO)(COC(=O)CC(CC(C)C)CC(C)C)OC1=O` (centres undefined), the Ratio Ki in assay [1] came to 35. Also, the inhibition constant (Ki) in assay [2] amounted to 2.13 nM; in assay [3] it was 73.7 nM; in assay [4], 3.07 nM.
